Data reported in ChEMBL document CHEMBL3352204, “Cytotoxic and Antibacterial Quinone Sesquiterpenes from a Myrothecium Fungus” (J Nat Prod, 2014).
≈ marks a conversion by molar mass, not a printed value. Calls of active or inactive are those of the source. No cut-off for these calls is given here.

Legend:
[1] = tested on: Bacillus cereus; assay: Antibacterial activity against Bacillus cereus CMCC 63302 after 7 hrs by Alamar Blue assay; format: functional; settings: CMCC 63302, 7 h
Procedure, shortened: (§1)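 Strains kept in 20% glycerol at −80 °C, grown in MHB 12 h at 37 °C with shaking at 150 rpm, then adjusted to 1 × 10^5 CFU/mL in MHB. Suspension held Alamar Blue (8% v/v) and 2-fold diluted compound in DMSO (4% v/v), final 1.562–100 μg/mL, in triplicate. Incubated 7 h at 37 °C in the dark. MIC is the lowest concentration whose well stays blue.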

[2] = tested on: A549; assay: Cytotoxicity against human A549 cells assessed as inhibition of cell growth after 72 hrs by MTT assay; format: functional, cell-based; settings: A549, 72 h
Procedure, shortened: (§2)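 Cells grown in RPMI-1640 with 10% FBS at 37 °C under 5% CO2, seeded at 5 × 10^4 cells/mL and allowed about 24 h to attach. Medium was replaced and compound in DMSO added at final 0.016–50 μg/mL (5-fold steps), in quadruplicate, for 72 h. MTT was then given for 4 h, formazan dissolved in DMSO and OD read at 570 nm. IC50 obtained by nonlinear logistic regression.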

[3] = tested on: HeLa; assay: Cytotoxicity against human HeLa cells assessed as inhibition of cell growth after 72 hrs by MTT assay; format: functional, cell-based; procedure, shortened: as §2
[4] = tested on: Staphylococcus aureus; assay: Antibacterial activity against Staphylococcus aureus ATCC 6538 after 7 hrs by Alamar Blue assay; format: functional; settings: ATCC 6538, 7 h; procedure, shortened: as §1
[5] = tested on: Shigella dysenteriae; assay: Antibacterial activity against Shigella dysenteriae CMCC 51252 after 7 hrs by Alamar Blue assay; format: functional, organism-based
[6] = tested on: Salmonella typhimurium; assay: Antibacterial activity against Salmonella typhimurium CMCC 50115 after 7 hrs by Alamar Blue assay; format: functional, organism-based; settings: Salmonella enterica subsp. enterica serovar Typhimurium; procedure, shortened: as §1
[7] = tested on: HepG2; assay: Cytotoxicity against human HepG2 cells assessed as inhibition of cell growth after 72 hrs by MTT assay; format: functional, cell-based; settings: HepG2, 72 h; procedure, shortened: as §2
[8] = tested on: Escherichia coli; assay: Antibacterial activity against Escherichia coli ATCC 8739 after 7 hrs by Alamar Blue assay; format: functional, organism-based; procedure, shortened: as §1

NC[C@H]1O[C@H](O[C@H]2[C@H](O)[C@@H](O[C@H]3O[C@H](CO)[C@@H](O)[C@H](N)[C@H]3O)[C@H](N)C[C@@H]2N)[C@H](O)[C@@H](O)[C@@H]1O [KANAMYCIN]
MIC [1]: 6.25 µg/mL (≈ 12.9 µM)

COc1cccc2c1C(=O)c1c(O)c3c(c(O)c1C2=O)C[C@@](O)(C(=O)CO)C[C@@H]3O[C@H]1C[C@H](N)[C@H](O)[C@H](C)O1 [DOXORUBICIN]
IC50 [2]: 0.69 µM | IC50 [3]: 0.47 µM

C=C1CC[C@H]2[C@](C)(CO)CCC[C@]2(C)[C@H]1C[C@]12O[C@H]1[C@@H](O)C(CO)=CC2=O
MIC [4]: 50 µg/mL (≈ 133 µM) | IC50 [2]: 39.8 µM | IC50 [3]: 29.3 µM | MIC [5]: inactive | MIC [6]: inactive | MIC [1]: 100 µg/mL (≈ 266 µM) | IC50 [7]: 48.5 µM | MIC [8]: inactive

C=C1CC[C@H]2[C@](C)(CO)CCC[C@]2(C)[C@H]1C[C@@]12O[C@@H]1[C@@H](O)C(CO)=CC2=O
MIC [4]: 50 µg/mL (≈ 133 µM) | IC50 [2]: 41.5 µM | IC50 [3]: 35.9 µM | MIC [5]: inactive | MIC [6]: inactive | MIC [1]: 100 µg/mL (≈ 266 µM) | IC50 [7]: 34.2 µM | MIC [8]: inactive

C=C1CC[C@H]2[C@](C)(COC(C)=O)CCC[C@]2(C)[C@H]1C[C@@]12O[C@@H]1[C@@H](O)C(CO)=CC2=O
MIC [4]: 50 µg/mL (≈ 119 µM) | IC50 [2]: 18 µM | IC50 [3]: 19.6 µM | MIC [5]: inactive | MIC [6]: inactive | MIC [1]: > 100 µg/mL | IC50 [7]: 27.8 µM | MIC [8]: inactive

C=C1CC[C@H]2[C@](C)(COC(C)=O)CCC[C@]2(C)[C@H]1C[C@]12O[C@H]1[C@H](O)C(CO)=CC2=O
MIC [4]: 100 µg/mL (≈ 239 µM) | IC50 [2]: 29.4 µM | IC50 [3]: 19.2 µM | MIC [5]: inactive | MIC [6]: inactive | MIC [1]: > 100 µg/mL | IC50 [7]: 37.8 µM | MIC [8]: inactive

C=C1CC[C@H]2[C@](C)(CO)CCC[C@]2(C)[C@H]1CC1=C(O)C(=O)[C@](O)(CO)[C@H](O)[C@H]1O
MIC [4]: > 100 µg/mL | IC50 [2]: > 50 µM | IC50 [3]: > 50 µM | MIC [5]: inactive | MIC [6]: inactive | MIC [1]: > 100 µg/mL | IC50 [7]: > 50 µM | MIC [8]: inactive

C=C1CC[C@H]2[C@](C)(CO)CCC[C@]2(C)[C@H]1C[C@]12O[C@H]1[C@@H](O)C(CO)=C(Cl)C2=O
MIC [4]: 12.5 µg/mL (≈ 30.4 µM) | IC50 [2]: 8 µM | IC50 [3]: 7.9 µM | MIC [5]: inactive | MIC [6]: inactive | MIC [1]: 25 µg/mL (≈ 60.8 µM) | IC50 [7]: 15.2 µM | MIC [8]: inactive

C[C@@]1(CO)CCC[C@]2(C)[C@H]3C[C@@]45O[C@@H]4C(=O)[C@]4(CO)O[C@@H]4[C@]5(O)CC3=CC[C@@H]12 [HYMENOPSIN B]
MIC [4]: > 100 µg/mL | IC50 [2]: 1.3 µM | IC50 [3]: 4.5 µM | MIC [5]: inactive | MIC [6]: inactive | MIC [1]: > 100 µg/mL | IC50 [7]: 3.2 µM | MIC [8]: inactive

CC(C)(O/N=C(\C(=O)N[C@@H]1C(=O)N2C(C(=O)[O-])=C(C[n+]3ccccc3)CS[C@H]12)c1csc(N)n1)C(=O)O [CEFTAZIDIME]
MIC [4]: 12.5 µg/mL (≈ 22.9 µM)
